Ends that are not written are not given here. Peptide text beside a SMILES is read from it. * marks the point of attachment. Palmitoyl = CCCCCCCCCCCCCCCC(=O)*; Myristoyl = CCCCCCCCCCCCCC(=O)*
Assays:
[1] = target: T1, recombinant GIPC PDZ (Homo sapiens, UniProt O14908); assay: Surface plasmon resonance binding to recombinant GIPC PDZ
T1 sequence (O14908 133-213 limits assumed): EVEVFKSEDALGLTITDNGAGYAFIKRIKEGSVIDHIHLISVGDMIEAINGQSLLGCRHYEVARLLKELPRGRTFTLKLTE
Method in brief: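 Recombinant GIPC PDZ was amine-coupled to a CM5 chip with NHS/EDC at pH 5.5, the optimum found by pH scouting. Lipidated peptide analyte was diluted in HBS-EP from 10×Kd to 0.1×Kd. Runs used the instrument's kinetic/affinity workflow, and Kd was derived from sensorgram analysis.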

[2] = system: ASPC-1 cells; assay: Thymidine incorporation; type: cell-based, human; conditions: for anti-proliferative activity, screening of lipidated peptides: ASPC-1 cells, [3H] thymidine incorporation, Figure 3A
Method in brief: (§1)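 About 2×10⁴ cells per well in 24-well plates were cultured with peptides, including a palmitoylated scrambled-sequence control, for the indicated time. Media were RPMI-1640 with 10% FBS for ASPC-1 and DMEM with 10% FBS for MiaPaca-2. [³H]thymidine was then added for 4 h. Cells were washed in ice-cold PBS, fixed in chilled methanol and lysed in 0.1 N NaOH, and TCA-precipitable radioactivity was counted. Error bars are SD; t-test.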

[3] = system: MiaPaca-2 cells; assay: Thymidine incorporation; type: cell-based, human; conditions: MiaPaca-2, AP1063 as control, Figure 3D
Method in brief: as §1

[4] = system: Id-1, E-cadherin expression; assay: Western blot of differentiation markers; type: cell-based, human; conditions: Figure 6B
Method in brief: (§2)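 Whole-cell lysates were made in NP-40 buffer with protease and phosphatase inhibitors and cleared at 12,000 rpm for 10 min at 4 °C. Proteins were separated by SDS-PAGE, transferred to PVDF, immunoblotted and detected by chemiluminescence. Cells were harvested at 70–80% confluence.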

[5] = system: Endoglin-GIPC interaction; assay: Immunoprecipitation of endoglin-GIPC interaction; type: cell-based, human; conditions: ASPC-1 and MiaPaca-2 cell lines, Figure 3B
[6] = system: Smad-1/5 phosphorylation; assay: Western blot of Smad phosphorylation and expression; type: cell-based, human; conditions: Figure 5B
Method in brief: as §2

[7] = system: subcutaneous ASPC-1 tumor; assay: Subcutaneous ASPC-1 tumor model, intratumoral peptide injection; type: in vivo, SCID mice; conditions: subcutaneous ASPC-1 model, compared to AP1063, Supplementary Figure S2
Method in brief: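 Male SCID mice aged 6–8 weeks received 5×10⁶ ASPC-1 cells in 100 μl PBS subcutaneously in the right flank. After 9 days they were randomized (n=7 per group) to daily intratumoral peptide at 500 μg/mouse/day in PBS containing 80% DMSO for 3 weeks; comparator was a scrambled palmitoylated peptide. Tumors were fixed in 10% neutral buffered formalin for 24 h, paraffin-embedded and immunostained (DAB, hematoxylin counterstain). t-test.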

[8] = target: T2, Endoglin C-terminal peptide AP1013 (N-myristoyl-PCSTSSMA) (Homo sapiens); assay: SPR
T2 chain: Myristoyl-PCSTSSMA

With `CCCCCCCCCCCCCC(=O)N1CCC[C@H]1C(=O)N[C@@H](CS)C(=O)N[C@@H](CO)C(=O)N[C@H](C(=O)N[C@@H](CO)C(=O)N[C@@H](CO)C(=O)N[C@@H](CCSC)C(=O)N[C@@H](C)C(=O)O)[C@@H](C)O` [AP1013, Myristoyl-PCSTSSMA] (Myristoyl-PCSTSSMA-OH) the Kd [1] was 7.1 ± 2.8 µM.

Ac-PCSTSSMA [AP1030] was tested, and the “anti-proliferative activity, screening of lipidated peptides” value (shortened to “anti-proliferative activity, screening”) [2] was “ineffective”.

With Palmitoyl-PCSTSSMA [AP1032] the inhibition of proliferation [3] was “inhibited proliferation”, the inhibition of proliferation ([2]; ASPC-1, AP1063 as control, Figure 3C) was “inhibited proliferation” and the “anti-proliferative activity, screening” value [2] was “highest anti-proliferative activity”. The Id-1 expression ([4]; ASPC-1 and MiaPaca-2, 100 μmol/L peptide) was “inhibited Id-1 expression”, the E-cadherin expression ([4]; Western blot, 100 μmol/L peptide) was “did not significantly increase” and the “inhibition of endoglin-GIPC interaction” value [5] was “effectively inhibited endoglin-GIPC interaction”. The Smad-1/5 phosphorylation [6] was “clearly inhibits”, the “expressions of Smad1 and Smad 2” value [6] was “also inhibited” and the “microvessel density (MVD)” value [7] was “significant decrease in MVD”. The necrotic area [7] was “increased necrotic area”.

In the case of Palmitoyl-SMTSCAPS [AP1063], the “inhibition of endoglin-GIPC interaction” value [5] is reported as “could not”.

For “myristoyl-PCSTSS[K(εN-benzoyl)]A [AP1035]”, the “anti-proliferative activity, screening” value [2] was “not superior to the corresponding non-modified AP1013”.

With “myristoyl-PCST[K(εN-benzoyl)]SMA [AP1036]” the “anti-proliferative activity, screening” value [2] was “not superior to the corresponding non-modified AP1013”.

B1: GIPC PDZ domain PDZ (protein)
chain: T1 sequence (O14908 133-213 limits assumed)
Work on B1 yielded a Kd [8] of 7.1 µM.
